# Screens deposited in PubChem by several laboratories.
# Hits are enriched below; roughly 4.1% of the tested compounds scored in any of these assays.
# AHR act – activates the human aryl hydrocarbon receptor; P35869; AHR-responsive luciferase reporter cells, luminescence; activation, % at 5 µM; 2.5% of 320,000 active; in the data active = activation above about 47%;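 note: 0% = vehicle wells and 100% = reference agonist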
# Target sequence (P35869 whole entry, looked up): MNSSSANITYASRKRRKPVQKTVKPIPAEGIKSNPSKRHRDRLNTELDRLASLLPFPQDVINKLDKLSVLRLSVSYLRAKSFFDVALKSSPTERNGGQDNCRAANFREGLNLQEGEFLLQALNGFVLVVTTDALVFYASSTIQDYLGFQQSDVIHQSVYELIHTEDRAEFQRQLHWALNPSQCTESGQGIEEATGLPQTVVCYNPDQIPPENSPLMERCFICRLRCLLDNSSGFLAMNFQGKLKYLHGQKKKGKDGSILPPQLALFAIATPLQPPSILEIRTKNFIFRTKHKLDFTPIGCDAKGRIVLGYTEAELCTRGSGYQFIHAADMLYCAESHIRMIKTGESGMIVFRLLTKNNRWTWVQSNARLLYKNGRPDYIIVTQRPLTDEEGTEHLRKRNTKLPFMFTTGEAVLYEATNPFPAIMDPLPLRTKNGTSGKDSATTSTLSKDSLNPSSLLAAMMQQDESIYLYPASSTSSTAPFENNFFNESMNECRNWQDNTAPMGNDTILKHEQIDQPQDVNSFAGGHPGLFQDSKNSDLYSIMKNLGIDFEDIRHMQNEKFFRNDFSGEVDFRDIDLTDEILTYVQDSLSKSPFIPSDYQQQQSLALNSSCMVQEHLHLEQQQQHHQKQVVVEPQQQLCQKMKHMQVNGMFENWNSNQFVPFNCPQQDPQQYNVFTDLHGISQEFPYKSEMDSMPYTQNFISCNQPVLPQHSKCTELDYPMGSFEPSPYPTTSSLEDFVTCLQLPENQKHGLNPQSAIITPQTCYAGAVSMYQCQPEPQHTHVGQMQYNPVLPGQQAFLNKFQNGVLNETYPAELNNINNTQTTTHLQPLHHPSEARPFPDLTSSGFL
# SMARCA2 activ – increases SMARCA2 function in MMTV reporter cells. MG213 cells, MMTV-luciferase reporter, dexamethasone, overnight. activation, % at 9.1 µM. 1% of 370,000 active. AID 652017; in the data active = activation above about 7.8%;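 note: 0% = vehicle wells and 100% = reference activator wells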
# TbMetRS inhib – blocks T. brucei methionyl-tRNA synthetase activity; purified T. brucei MetRS, ATP depletion, Kinase-Glo luminescence; inhibition, % at 11.9 µM; 0.4% of 360,000 active;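 active = inhibition above a per-plate cutoff of the control wells' mean inhibition plus 3 SD, cut at about 5.5% in these data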;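 note: 0% = DMSO wells median and 100% = median of wells with control inhibitor compound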
#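 Dosing: 11.9 µM single point; system: parasite MetRS enzyme; technique: luminescence of leftover ATP; times: 15 min enzyme-compound preincubation, 2 h reaction, 10 min detection, 25 °C; replicates: each compound tested once; read-out basis: percent inhibition relative to median high and low control wells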
# Efflux pump mplx – blocks antifungal efflux pumps in multiplex yeast assay; S. cerevisiae Candida pump triplex, Nile Red efflux; inhibition, % at 10 µM; 0.44% of 330,000 active; AID 485275;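 active = plate passing quality check with inhibition over a set limit, or well fluorescence over plate mean plus 4 SD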;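 note: Nile Red retained in pooled yeast measured as flow cytometry median fluorescence; 0% = buffer negative control and 100% = Enniatin B positive control; higher means more Nile Red kept so more efflux inhibition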
# H9c2 TAG inh – triacylglycerol accumulation inhibition. H9c2 cells, Nile Red lipid (TAG) fluorescence; cells loaded with 200 µM oleic acid. inhibition, % at 12.5 µM. 0.66% of 230,000 active. AID 651582;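 active = pattern-corrected inhibition of lipid staining of at least 50% with the nuclear-stain viability signal not falling by more than 50%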;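 note: 0% = DMSO wells and 100% = triacsin C control wells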
# Numbers without * were called inactive; . = not tested or not shown.
SMILES,AHR act,SMARCA2 activ,TbMetRS inhib,Efflux pump mplx,H9c2 TAG inh
COc1ccc2nc(NC(=O)c3ccccc3[N+](=O)[O-])sc2c1,4,0,0,0,.
Cc1nc2cc3nc(C(F)(F)F)[nH]c3cc2[nH]1,50*,1,0,0,12
Cc1nc(NC(=O)c2ccccc2)sc1-c1csc(Nc2ccc(Cl)cc2)n1,59*,.,.,0,.
Cc1nc(NC(=O)c2ccccc2)sc1-c1csc(Nc2ccc(Cl)cc2Cl)n1,43,.,.,0,.
COc1cc2c(cc1NC(=O)C(C)Sc1cccc[n+]1[O-])oc1ccccc12 (centres undefined),99*,4,-1,0,.
CC(C)(C)OC(=O)NCc1ccccc1/C=C/S(=O)(=O)NCc1ccc(F)cc1,.,-2,.,.,.
Cc1ccc2c(C(=O)CSc3ccccc3)c(C)[nH]c2c1,58*,4,1,0,.
CCOC(=O)CN1C(=O)C(C)(C)Oc2ccc(C(=O)Nc3ccccc3OC)cc21,15,-2,0,0,.
C=CCn1c(COc2ccccc2)nnc1SCC(=O)Nc1ccc(S(=O)(=O)Nc2cc(C)nc(C)n2)cc1,.,-2,.,.,.
COc1ccc(Cl)cc1N/C(N)=N/c1nc(C)cc(C)n1,41,5,0,0,7
COc1ccc(CCNC(=O)c2cc(S(=O)(=O)N3CCCCC3)c[nH]2)cc1OC,3,-1,1,0,-8
COC(=O)c1[nH]c2cc(C)ccc2c1NC(=O)CN1CCN(C(=O)c2ccco2)CC1,67*,-3,0,0,.
COc1ccc(NC(=O)c2ccccc2NC(=O)c2ccco2)cc1,63*,-1,0,0,.
CC(C)(C)c1ccc(S(=O)(=O)N2CCC(C(=O)NCCC3=CCCCC3)CC2)cc1,.,2,.,.,.
CCOC(=O)C(=CN=C(N)Nc1nc2ccccc2o1)C(=O)OCC,63*,1,0,0,-5
COC(=O)[C@]12C[C@H](CC(=O)NCc3cccc(C(F)(F)F)c3)C(=O)N(CCc3ccc(OC)c(OC)c3)C1=C[C@H](C1CCCC1)O[C@@H]2C,.,-3,.,.,.
CN(C)c1ccc(-c2nnc(-c3ccccc3F)o2)cc1,63*,3,0,0,-1
CCn1c(Cc2cccs2)nnc1SCC(=O)c1ccc(Cl)cc1,.,5,.,.,.
CCCCOC(=O)c1ccc(N)cc1,-2,7,0,0,11
Cc1ccc(-n2c(SCC(=O)Nc3ccc(OCc4ccccc4)cc3)nnc2-c2ccccc2)cc1,.,-1,.,.,.
O=[N+]([O-])c1ccc(-c2nc(C(Cl)Cl)c3ccccc3n2)cc1,75*,0,1,0,112*
O=C(O)c1ccc(Cl)cc1Nc1nc2cc(Cl)ccc2o1,59*,2,-1,0,.
CCOC(=O)N1CCN(C(=O)C[C@@H]2C(=O)N(CCc3ccc(Cl)cc3)/C3=C/CCCCC[C@@]32C(=O)OCC)CC1,.,-3,.,.,.
COc1ccc(C(CCOC(=O)Oc2ccccc2)c2cc(OC)cc(OC)c2)cc1 (centres undefined),.,3,.,.,.
COC(=O)C1CN(Cc2ccccc2)CCS(=O)(=O)N1Cc1ccc(F)cc1 (centres undefined),.,0,.,.,.
SMILES,AHR act,SMARCA2 activ,TbMetRS inhib,Efflux pump mplx,H9c2 TAG inh
COc1ccc(CNC(=O)CSc2nc3c([nH]2)c(=O)n(C)c(=O)n3C)cc1,.,-6,.,.,.
N#Cc1[nH]nc2nc[nH]c(=O)c12,.,-4,.,.,.
Cn1nc(C(=O)Nc2cc(Cl)ccc2N2CCCC2)c2ccccc2c1=O,64*,2,-1,0,5
Nn1c(-c2ccccc2)nc2cc(Cl)ccc2c1=O,52*,-1,-1,0,.
CCC(=O)Nc1ccc(-c2nn3c(C)nnc3s2)cc1C,54*,4,-2,0,.
COc1ccc(Cn2ccc3ccc(-c4ccc5ccn(C(=O)c6ccc(C)cc6)c5c4)cc32)cc1,.,0,.,.,.
CC1(C)CC(=O)C=C(Nc2ccccc2NC(=O)c2cc(F)cc(F)c2)C1,.,-4,.,.,.
CCOc1ccc(NC(=O)c2cc([N+](=O)[O-])ccc2N2CCOCC2)cc1,74*,-1,-1,0,16
COC(=O)[C@]12C[C@H](CC(=O)NCc3ccc(C)o3)C(=O)N(Cc3ccc(Cl)cc3Cl)C1=C[C@H](COCc1ccccc1)O[C@@H]2C,.,-3,.,.,.
Cn1c(=NC(=O)C2=NNC(=O)CC2)sc2ccccc21,2,1,1,0,4
C[C@H](CO)N1C[C@H](C)[C@H](CN(C)Cc2ccccc2)Oc2c(NC(=O)Nc3ccc(F)cc3)cccc2C1=O,2,0,0,0,28
O=C1CN(C(=O)c2ccc(Br)o2)C(c2ccccc2)c2cc(Br)ccc2N1 (centres undefined),70*,-7,-1,0,-14
CCCC(=O)Nc1ccc(C(=O)Nc2cc(C(F)(F)F)ccc2Cl)cc1,63*,0,0,0,-23
O=C(N[C@H](C(=O)N1CCC[C@H]1C(=O)NCCc1ccccc1Cl)c1ccccc1)c1ccc(Cl)c(Cl)c1,.,-4,.,.,.
COC(=O)[C@H](C(C)C)N1Cc2nnn(Cc3ccc(C)cc3)c2-c2cc(F)ccc2S1(=O)=O,.,-4,.,.,.
Cc1cc(NC(=O)COC(=O)COc2ccc(C(=O)c3ccccc3)cc2)no1,-2,0,-1,0,-7
COC(=O)CCc1nc2ccccc2[nH]c1=O,-2,-4,0,0,.
Cc1cc(C)cc(OC[C@@H](O)CN2CCC(C(O)(c3ccccc3)c3ccccc3)CC2)c1,.,-6,.,.,.
CCOC(=O)c1ccc(NC(=O)CSc2nnc(-c3cc(-c4ccccc4)n[nH]3)n2N)cc1,.,-3,.,.,.
Cc1nc(Nc2ccccc2)sc1C(=O)c1ccc(F)cc1,7,0,0,0,.
O=S1(=O)c2ccc(N3CC[C@@H](O)C3)cc2OCCCN1C1CC1,.,-3,.,.,.
CC(C)(C)N1Cc2nnn(Cc3ccccc3)c2-c2cc(N3CCCCC3)ccc2S1(=O)=O,.,2,.,.,.
COc1ccc(/C=C/C(=O)c2ccccc2)c(OC)c1,3,7,0,0,4
CSc1ccc(/C=C/c2cc(=O)c3ccccc3[nH]2)cc1,56*,0,4,0,.
Cc1ccc(C(=O)Nc2oc(-c3ccccc3)cc2C#N)cc1,56*,0,0,0,26
SMILES,AHR act,SMARCA2 activ,TbMetRS inhib,Efflux pump mplx,H9c2 TAG inh
FC(F)(F)c1ccc(-n2cnc3ccccc32)nc1,65*,0,1,0,.
CC1=CC(=O)c2c(O)ccc(O)c2C1=O,2,.,.,1.0*,.
Cc1ccc(C2=NS(=O)(=O)N(C)C(C(=O)Nc3ccc4c(c3)OCO4)=C2)cc1,53*,-1,-1,0,.
CCOc1ccccc1NC(=O)c1ccc(Cl)c(NC(=O)CC(c2ccccc2)c2ccccc2)c1,80*,0,0,0,.
CC(C)(C)c1ccc(-c2nnc(N)s2)cc1,63*,2,0,1,2
CN(C)c1ccc(NC(=O)NC2CCCCN(Cc3cccc(Cl)c3)C2=O)cc1 (centres undefined),.,-1,.,.,.
O=C(NCc1ccccc1)[C@H]1CCCN1C(=O)[C@H]1CCCN1C(=O)c1cccc(F)c1,.,-4,.,.,.
